# KCNQ1 pot – potentiates or activates the human KCNQ1 potassium channel. P51787. CHO-K1 KCNQ1, thallium flux FluxOR fluorescence; stronger effect = higher value. B-score at 10 µM. 310,000 tested, 0.35% active. AID 2648;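 active means fluorescence ratio B-score, a plate-corrected score, at least three library SD, with initial intensity B-score within 5 SD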
#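 Medium – assay buffer, equal DMSO in all wells · Material – CHO-K1 cell line with stable KCNQ1 potassium channel expression · Signal – kinetic FluxOR thallium fluorescence, 10-s 1-Hz baseline, 110-s post-stimulus read · Compound – single concentration per compound, DMSO matched to controls · Schedule – 37 °C overnight plating, 90-min dark dye load, 20-min compound pretreatment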
# KCNK9 block – inhibitors of human KCNK9 two-pore domain potassium channel; AID 488922; Q9NPC2; HEK293 KCNK9, FluxOR thallium flux fluorescence; stronger effect = lower value; 310,000 tested, 1.2% active; B-score at 10 µM;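 active means ratio B-score over 3 SD below the library mean, with starting fluorescence within 5 SD of its mean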;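 further: negative B-score means less thallium flux so channel inhibition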
# KCNK3 block – human KCNK3 channel inhibition, primary screen. 340,000 tested, 0.84% active. CHO-KCNK3 thallium flux, FluxOR fluorescence; stronger effect = lower value. O14649. B-score at 10 µM;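 active means B-score under library mean minus 4 SD, starting fluorescence ratio at most library mean plus 5 SD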;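 further: more negative B-score means stronger inhibition of thallium flux through KCNK3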
# KCNQ1 inh – blocks the human KCNQ1 potassium channel. P51787. B-score at 10 µM. 310,000 tested, 1.3% active. CHO-K1 KCNQ1, FluxOR thallium flux fluorescence; stronger effect = higher value;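 active means compounds whose thallium flux B-score, printed positive for inhibition, exceeds three library SD while starting fluorescence stays within three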;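 further: channel opened by potassium depolarization with thallium stimulus after 20 min compound exposure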
# hERG rescue – shields human hERG channel from block by proarrhythmic agents; Q12809; CHO-hERG, FluxOR thallium flux, dofetilide IC70 present; activation (rescue from dofetilide block), less the hit threshold, % at 10 µM; 310,000 tested, 0.51% active;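 active means activation above the mean of controls blocked by dofetilide plus 5 SD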;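 further: thallium influx through hERG after potassium depolarization seen as dye fluorescence rise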
# Target sequence (Q12809 whole entry, looked up): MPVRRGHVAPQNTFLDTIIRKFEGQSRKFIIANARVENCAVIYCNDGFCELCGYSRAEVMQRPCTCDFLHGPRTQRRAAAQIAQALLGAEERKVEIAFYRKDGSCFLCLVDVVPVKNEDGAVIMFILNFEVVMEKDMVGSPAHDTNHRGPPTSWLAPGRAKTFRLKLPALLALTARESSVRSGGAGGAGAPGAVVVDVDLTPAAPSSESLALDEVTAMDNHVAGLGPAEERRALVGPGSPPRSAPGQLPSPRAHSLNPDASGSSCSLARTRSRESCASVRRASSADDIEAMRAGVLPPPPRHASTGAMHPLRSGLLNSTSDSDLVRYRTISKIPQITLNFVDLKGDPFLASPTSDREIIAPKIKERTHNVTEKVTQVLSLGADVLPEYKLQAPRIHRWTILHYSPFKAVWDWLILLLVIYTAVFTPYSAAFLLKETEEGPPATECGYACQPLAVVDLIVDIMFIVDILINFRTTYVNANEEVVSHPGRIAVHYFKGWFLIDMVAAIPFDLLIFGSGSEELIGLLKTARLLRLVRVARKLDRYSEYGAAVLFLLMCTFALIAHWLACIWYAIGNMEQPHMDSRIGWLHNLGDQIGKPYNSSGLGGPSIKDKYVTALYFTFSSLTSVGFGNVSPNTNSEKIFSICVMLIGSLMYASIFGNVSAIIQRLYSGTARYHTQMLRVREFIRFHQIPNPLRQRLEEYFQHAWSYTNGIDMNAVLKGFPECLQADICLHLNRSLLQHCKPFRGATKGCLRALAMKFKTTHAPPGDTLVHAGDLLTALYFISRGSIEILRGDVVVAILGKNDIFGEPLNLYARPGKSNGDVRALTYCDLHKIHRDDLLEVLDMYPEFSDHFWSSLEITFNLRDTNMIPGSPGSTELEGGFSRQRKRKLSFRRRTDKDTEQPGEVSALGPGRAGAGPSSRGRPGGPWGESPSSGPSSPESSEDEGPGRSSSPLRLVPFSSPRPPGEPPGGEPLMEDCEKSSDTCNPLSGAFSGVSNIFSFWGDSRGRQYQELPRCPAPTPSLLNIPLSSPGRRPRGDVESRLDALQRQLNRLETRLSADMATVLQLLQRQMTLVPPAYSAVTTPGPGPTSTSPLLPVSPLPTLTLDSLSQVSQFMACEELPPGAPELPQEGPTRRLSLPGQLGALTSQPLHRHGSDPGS
# PHOSPHO1 inh – blocks human PHOSPHO1 phosphatase activity; Q8TCT1; recombinant PHOSPHO1, absorbance phosphatase assay; inhibition, % at 13.3 µM; 290,000 tested, 1.1% active; AID 1565; in the data active means inhibition above about 60%
# * = called active by the depositor; i = inactive; · = no result shown. Sampled rows, rich in hits. Any-hit rate of the full collection: about 4%.
SMILES,KCNQ1 pot,KCNK9 block,KCNK3 block,KCNQ1 inh,hERG rescue,PHOSPHO1 inh
COc1ccc(/C=C2/SC(c3ccc(C)cc3)=NC2=O)cc1OC,i,i,i,i,-6,74*
COc1ccc(Oc2nc(-c3cccnc3)nc3ccccc23)cc1,i,i,i,i,-2,24
CCCOc1ccc(C(=O)NC(=S)Nc2nc3ccccc3s2)cc1,i,i,i,i,-4,85*
CN(C)C(=O)COC(=O)c1cccc(S(=O)(=O)Nc2ccc(OCc3ccccc3)cc2)c1,i,i,i,i,-6,4
O=C(NCc1ccco1)c1ccc(N2CCCCC2)c([N+](=O)[O-])c1,i,i,i,i,-7,-4
COc1ccccc1C(=O)N/N=C/c1c[nH]c2ccccc12,i,i,i,i,0,·
Cc1ccc(Oc2ccc(OCC(=O)NC(CC(C)C)C(=O)O)cc2)cc1 (centres undefined),i,i,i,i,4.9*,37
CCOC(=O)C1(Cc2ccc(Cl)cc2)CCN(C(C)Cc2ccc(O)c(OC)c2)CC1 (centres undefined),i,i,i,13*,-16,14
O=C(COC(=O)c1cc(Cl)ccc1Cl)Nc1ccc2[nH]c(=O)[nH]c2c1,i,i,i,i,-16,·
O=C(Nc1nc(-c2cc(Cl)sc2Cl)cs1)c1ccc(Br)s1,i,i,i,i,-12,9
CCC(C)[C@H](N)c1nnc(SCC(=O)c2ccc(Cl)cc2)o1 (some centres undefined),i,i,i,i,-5,79*
O=C(O)c1ccc(N2N=C(c3ccccc3)CC2c2ccccc2)cc1 (centres undefined),i,i,i,i,-12,30
CCn1c(CSc2nnc(-c3ccoc3C)n2C)nc2cc(S(=O)(=O)N(C)C)ccc21,i,i,i,i,32*,·
CC(C)N(C(=O)CSc1nnc(Cc2ccc3c(c2)OCO3)n1C)C(C)C,i,i,i,i,-12,-23
CCc1ccc(/C=C2\Oc3cc(OS(C)(=O)=O)ccc3C2=O)cc1,i,i,i,i,-5,4
O=C(NCc1ccccn1)C1CCC(CNS(=O)(=O)c2cccc3nsnc23)CC1 (centres undefined),i,i,i,i,-17,63*
Nc1cc(-c2ccc(Br)cc2)nc2cc(-c3ccccc3)nn12,i,i,i,i,-3,-12
CCOC(=O)c1cc2c(=O)n3ccccc3nc2n(CCCOC)c1=NC(=O)c1ccncc1,15*,i,i,i,-25,37
CCn1c(N)c(C(=O)NCC2CCCO2)sc1=S (centres undefined),i,i,i,i,-5,100*
CC(=O)c1cccc(NS(C)(=O)=O)c1,i,i,i,i,-2,-2
S=C(Nc1ccccc1Cl)N1CCCCC1,i,i,i,i,-6,2
COc1ccc(/C=C(\C#N)C(=O)c2c(C)[nH]c3ccccc23)cc1OC,i,i,i,6*,-23,-2
CC(=O)Nc1ccc(S(=O)(=O)Nc2nc3ccccc3nc2N2CCOCC2)cc1,·,·,i,·,·,·
CC1=NN(C(N)=S)C(=O)C1N=Nc1ccccc1Cl (centres undefined),i,i,i,i,-4,13
CNC(=S)NC1CC2CCCC(C1)N2Cc1ccccc1OC (centres undefined),i,i,i,i,-6,35
SMILES,KCNQ1 pot,KCNK9 block,KCNK3 block,KCNQ1 inh,hERG rescue,PHOSPHO1 inh
COc1cc(NC(=O)c2cc3cccc(OC)c3o2)cc(C(=O)Nc2cccc(C(F)(F)F)c2)c1,i,i,i,7*,-26,35
O=C(O)/C=C/c1cn(-c2ccccc2)nc1-c1ccc(-c2ccc([N+](=O)[O-])cc2)o1,i,i,i,i,11*,-5
CCn1c(-c2cc(Cl)ccc2OC)n[nH]c1=S,i,i,i,i,-11,89*
O=C(CN1C(=O)CCS(=O)(=O)c2ccccc21)Nc1ccc(F)cc1,i,i,i,i,-6,40
Cc1nc(NC(=O)/C=C/c2ccccc2)sc1C(=O)Nc1ccccc1Cl,i,i,i,i,-13,32
CCOC(=O)C(=Cc1cc(=O)c(OC)co1)C(=O)OCC,10*,i,i,i,-1,6
CCN(c1ccccc1)S(=O)(=O)c1ccc(NC(=S)NC(=O)c2ccc(Br)o2)cc1,12*,i,i,i,11*,35
CCOC(=O)N1CCC2(CC1)C(C#N)=C(N)Oc1c2c(C)nn1-c1cccc(Cl)c1,i,i,i,6*,-19,19
Cc1ccc(O)c(C(=O)CC(=O)c2ccccc2Cl)c1,13*,i,i,i,45*,41
COc1ccc2[nH]c3c(=O)n(CCCCC(=O)NCCN4CCCC4)c(=S)[nH]c3c2c1,i,i,i,i,-9,102*
CCN(Cc1ccccc1)S(=O)(=O)c1ccc(C(=O)N(CCCN(C)C)c2nc3cc4c(cc3s2)OCCO4)cc1,i,i,i,7*,-29,·
Cc1cc(C(C)(C)C)cc(C)c1C[n+]1ccc2ccccc2c1,i,i,i,7*,-15,20
CCCc1c(C(=O)N/N=C(\C)CCc2ccccc2)nnn1-c1nonc1N,i,i,i,i,-8,67*
NS(=O)(=O)c1ccc(N2N=C(c3ccccc3)CC2c2ccc(F)cc2)cc1 (centres undefined),i,-7.7*,i,6*,-10,-10
COc1ccc2c(c1)c(/C=C/c1cc[n+](C)cc1)cn2C,i,-8*,i,i,-25,20
O=C(COc1ncnc2scc(-c3ccccc3)c12)NC1CCCc2ccccc21 (centres undefined),i,i,i,i,-19,-4
CCOc1ccccc1N1CCN(C(=O)c2c(-c3ccccc3Cl)noc2C)CC1,i,i,i,i,-12,27
Oc1c(C(c2ccco2)N2CCN(C(c3ccccc3)c3ccccc3)CC2)sc2ncnn12 (centres undefined),i,i,i,i,-15,88*
COc1ccc(-c2csc(N(CC3CCCO3)C(=O)c3ccc(C)cc3)n2)cc1 (centres undefined),i,i,i,i,-11,6
Cc1ccccc1C(=O)NNC(=O)C1CCN(C(=O)Nc2ccccc2)CC1,i,i,i,i,-13,·
CC1=C(C(=O)NC2CCCc3c2cnn3-c2cccc(C)c2C)OCCO1 (centres undefined),i,i,i,i,-14,27
O=C(CSc1nccn1-c1ccc(F)cc1)NCc1ccc2c(c1)OCO2,i,i,i,i,-9,65*
O=[N+]([O-])c1ccc(/C=N/N2CCCCC2)cc1,i,i,i,i,-1,7
COc1ccc(Cl)cc1NC(=S)NCCC(c1ccccc1)c1ccccc1,i,-8.1*,i,i,-11,-6
